Test results from ChEMBL document CHEMBL4316593 (Eur J Med Chem, 2019).
Active and inactive are the calls of the source. No cut-off for these calls is given here.

How the values were obtained:
U-87 MG [1] = assay: Cytotoxicity against human U87 cells assessed as reduction in cell proliferation at 100 uM measured after 48 hrs by trypan blue dye-based cell counting analysis; format: functional; conditions: U-87MG ATCC
Outline: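 Trypan blue viability assay. U87 (MEM, 10% FBS) or LN229 (DMEM, 5% FBS) cells were treated for 48hrs. Screening used 100 μM; the dose-response used 100, 75, 50, 25 and 10 μM. Cells were pelleted at 1200 rpm and live/dead cells counted by automated counter. Mortality % was taken relative to the DMSO control, and IC₅₀ derived from the dose-response curve. Cisplatin served as positive control.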

U-87 MG [2] = assay: Cell cycle arrest in human U87 cells assessed as change in CDK6 gene expression at cytotoxic IC50 measured after 48 hrs […] relative to control; format: functional, U-87MG ATCC
Outline: (§1)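 U87 expression profiling. Cells incubated 48hrs at 37°C, 5% CO₂ with the IC₅₀ concentration, alongside a cisplatin and an untreated control, in triplicate. RNA was isolated by one common protocol and profiled. DEGs were called with DESeq2 (q < 0.05, fold change > 1.5) and expressed as fold change versus untreated.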

U-87 MG [3] = assay: Cell cycle arrest in human U87 cells assessed as change in CDK2 gene expression at cytotoxic IC50 measured after 48 hrs […] relative to control; format: functional, U-87MG ATCC; outline: as §1
U-87 MG [4] = assay: Cell cycle arrest in human U87 cells assessed as change in E2F2 gene expression at cytotoxic IC50 measured after 48 hrs […] relative to control; format: functional, U-87MG ATCC; outline: as §1
U-87 MG [5] = assay: Induction of DNA damage in human U87 cells assessed as change in PCNA gene expression at cytotoxic IC50 measured after 48 hrs […] relative to control; format: functional, U-87MG ATCC; outline: as §1
U-87 MG [6] = assay: Induction of DNA damage in human U87 cells assessed as change in BTG2 gene expression at cytotoxic IC50 measured after 48 hrs […] relative to control; format: functional, U-87MG ATCC; outline: as §1
U-87 MG [7] = assay: Induction of DNA damage in human U87 cells assessed as change in BRCA1 gene expression at cytotoxic IC50 measured after 48 hrs […] relative to control; format: functional, U-87MG ATCC; outline: as §1
U-87 MG [8] = assay: Induction of DNA damage in human U87 cells assessed as change in PLK3 gene expression at cytotoxic IC50 measured after 48 hrs […] relative to control; format: functional, U-87MG ATCC; outline: as §1
U-87 MG [9] = assay: Induction of DNA damage in human U87 cells assessed as change in FANCI gene expression at cytotoxic IC50 measured after 48 hrs […] relative to control; format: functional, U-87MG ATCC; outline: as §1
U-87 MG [10] = assay: Induction of DNA damage in human U87 cells assessed as change in PLK2 gene expression at cytotoxic IC50 measured after 48 hrs […] relative to control; format: functional, U-87MG ATCC; outline: as §1
U-87 MG [11] = assay: Induction of apoptosis in human U87 cells assessed as change in GADD45A gene expression at cytotoxic IC50 measured after 48 hrs […] relative to control; format: functional, U-87MG ATCC
Outline: (§2)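 U87 cells grown in MEM with 10% FBS at 37°C, 5% CO2. Cells exposed to IC50 of test compound for 48 hrs, alongside untreated and cisplatin controls, each condition in triplicate. RNA isolated and profiled; differential expression called with DESeq2 (q-value < 0.05, fold change > 1.5), fold change versus untreated.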

U-87 MG [12] = assay: Induction of apoptosis in human U87 cells assessed as change in ITPR1 gene expression at cytotoxic IC50 measured after 48 hrs […] relative to control; format: functional, U-87MG ATCC; outline: as §2
U-87 MG [13] = assay: Induction of apoptosis in human U87 cells assessed as change in BCL2L1 gene expression at cytotoxic IC50 measured after 48 hrs […] relative to control; format: functional, U-87MG ATCC; outline: as §2
[14] = Inhibition of RTK/PI3K/AKT/mTOR signaling in human U87 cells assessed as down regulation of LAMA2 gene expression at cytotoxic IC50 measured after 48 hrs relative to control; format: cell-based; conditions: U-87MG ATCC; outline: as §2
[15] = Inhibition of RTK/PI3K/AKT/mTOR signaling in human U87 cells assessed as down regulation of ZYG11B gene expression at cytotoxic IC50 measured after 48 hrs relative to control; format: cell-based; conditions: U-87MG ATCC
Outline: (§3)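 Cells were exposed for 48hrs at 37°C in humidified 5% CO₂ to the compound at its previously determined IC₅₀, with Cisplatin at its IC₅₀ and an untreated negative control alongside. Each condition was run in triplicate. RNA was isolated from all samples by the same protocol. Genes were called differentially expressed by DESeq2 at q-value < 0.05 and fold change > 1.5.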

[16] = Inhibition of RTK/PI3K/AKT/mTOR signaling in human U87 cells assessed as down regulation of PHIP gene expression at cytotoxic IC50 measured after 48 hrs relative to control; format: cell-based; conditions: U-87MG ATCC; outline: as §3
[17] = Inhibition of RTK/PI3K/AKT/mTOR signaling in human U87 cells assessed as down regulation of CMTM3 gene expression at cytotoxic IC50 measured after 48 hrs relative to control; format: cell-based; conditions: U-87MG ATCC; outline: as §2
[18] = Inhibition of RTK/PI3K/AKT/mTOR signaling in human U87 cells assessed as down regulation of SOD2 gene expression at cytotoxic IC50 measured after 48 hrs relative to control; format: cell-based; conditions: U-87MG ATCC; outline: as §3
[19] = Inhibition of RTK/PI3K/AKT/mTOR signaling in human U87 cells assessed as down regulation of FLII gene expression at cytotoxic IC50 measured after 48 hrs relative to control; format: cell-based; conditions: U-87MG ATCC; outline: as §2
[20] = Inhibition of RTK/PI3K/AKT/mTOR signaling in human U87 cells assessed as down regulation of DHX30 gene expression at cytotoxic IC50 measured after 48 hrs relative to control; format: cell-based; conditions: U-87MG ATCC; outline: as §2
[21] = Inhibition of RTK/PI3K/AKT/mTOR signaling in human U87 cells assessed as down regulation of XPO6 gene expression at cytotoxic IC50 measured after 48 hrs relative to control; format: cell-based; conditions: U-87MG ATCC; outline: as §3
[22] = Inhibition of RTK/PI3K/AKT/mTOR signaling in human U87 cells assessed as up regulation of NFATC4 gene expression at cytotoxic IC50 measured after 48 hrs relative to control; format: cell-based; conditions: U-87MG ATCC; outline: as §3
[23] = Inhibition of RTK/PI3K/AKT/mTOR signaling in human U87 cells assessed as up regulation of T-cell leukemia translocation altered gene expression at cytotoxic IC50 measured after 48 hrs relative to control; format: cell-based
[24] = Inhibition of RTK/PI3K/AKT/mTOR signaling in human U87 cells assessed as up regulation of ankyrin repeat domain 10 gene expression at cytotoxic IC50 measured after 48 hrs relative to control; format: cell-based; conditions: U-87MG ATCC
[25] = Inhibition of RTK/PI3K/AKT/mTOR signaling in human U87 cells assessed as up regulation of isoleucyl-tRNA synthetase gene expression at cytotoxic IC50 measured after 48 hrs relative to control; format: cell-based; conditions: U-87MG ATCC
[26] = Inhibition of RTK/PI3K/AKT/mTOR signaling in human U87 cells assessed as up regulation of solute carrier family 4 member 2 gene expression at cytotoxic IC50 measured after 48 hrs relative to control; format: cell-based; conditions: U-87MG ATCC
[27] = Inhibition of RTK/PI3K/AKT/mTOR signaling in human U87 cells assessed as up regulation of MRG domain binding protein gene expression at cytotoxic IC50 measured after 48 hrs relative to control; format: cell-based; conditions: U-87MG ATCC; outline: as §3
[28] = Inhibition of RTK/PI3K/AKT/mTOR signaling in human U87 cells assessed as up regulation of GGA2 gene expression at cytotoxic IC50 measured after 48 hrs relative to control; format: cell-based; conditions: U-87MG ATCC; outline: as §3

CC(=O)C(=NNc1ccccc1C#N)C(C)=O
Activity (U-87 MG [1]): Active | fold change (FC) (U-87 MG [2]): -1.311 | fold change (FC) (U-87 MG [3]): 1.392 | fold change (FC) (U-87 MG [4]): 2.384 | fold change (FC) (U-87 MG [5]): 1.668 | fold change (FC) (U-87 MG [6]): 2.177 | fold change (FC) (U-87 MG [7]): 2.408 | fold change (FC) (U-87 MG [8]): 1.714 | fold change (FC) (U-87 MG [9]): 1.708 | fold change (FC) (U-87 MG [10]): 1.28 | log2FC (U-87 MG [11]): -0.9679 | log2FC (U-87 MG [12]): -3.437 | log2FC (U-87 MG [13]): 0.9994 | log2FC [14]: -1.14 | log2FC [15]: -0.823 | log2FC [16]: -0.753 | log2FC [17]: -0.716 | log2FC [18]: -0.617 | log2FC [19]: -0.583 | log2FC [20]: -0.431 | log2FC [21]: -0.363 | log2FC [22]: 2.89 | log2FC [23]: 1.25 | log2FC [24]: 1.12 | log2FC [25]: 1.04 | log2FC [26]: 1.04 | log2FC [27]: 0.97 | log2FC [28]: 0.505
